Laboratory results taken from PMC10825549 (JID Innovations, 2023).
“And” between values parts separate entries of the source, which are not always exact repeats. Identical values can stand only once. “Also recorded” adds a separate entry of the source.

Assays:
[1] = test system: participants with atopic dermatitis; experiment: Phase 2a study ATI-1777-AD-201: safety; assay type: in vivo, human
Outline: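 Adults with moderate/severe AD applied 2% solution or vehicle twice daily for 4 weeks. TEAEs: onset on/after first dose and before last dose […], counted once per preferred term and system organ class. Also assessed serious AEs, labs, vital signs, physical exams, 12-lead ECG. Full analysis set; safety reviewed every 4 weeks.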

FLT4 (VEGFR3) = FLT4 (VEGFR3) (Homo sapiens, UniProt P35916); experiment: IC50 for kinases of potential cross-over; assay type: biochemical
Jak2/2 = experiment: Inhibition of GM-CSF-induced STAT phosphorylation in PBMCs; assay type: cell-based, human
Outline: (§1)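 Ficoll-isolated human PBMCs, cryopreserved, thawed into RPMI/10% heat-inactivated FBS assay medium, 200,000 cells/well. Serially diluted test compound (final 20 μM to 2 × 10−6 μM) or 0.1% DMSO vehicle preincubated 1 h at 37 °C. Cytokine then added for 5–10 min, followed by 30 min shaking at 4 °C and lysis. Phospho-STAT5/STAT4 by MSD immunoassay, phospho-STAT1 by ELISA. IC50 reported as mean ± SD.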

[2] = test system: moderate or severe atopic dermatitis; experiment: Phase 2a study ATI-1777-AD-201: efficacy; assay type: in vivo, human
Outline: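 Randomized 1:1, double-blind, vehicle-controlled, 14 US sites; stratified by severity. Adults 18–65 with moderate/severe AD (IGA 3–4, 3–20% BSA). Up to 8 ml 2.0% w/w solution or vehicle applied twice daily for 28 days, 2-week follow-up. mEASI, IGA, BSA assessed days 8, 15, 28; PP-NRS tracked. MMRM, 1-sided tests, full analysis set (23 vs 25).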

RSK2 = RSK2 (Homo sapiens, UniProt P51812); experiment: IC50 for kinases of potential cross-over; assay type: biochemical
TXK = TXK (Homo sapiens, UniProt P42681); experiment: IC50 for kinases of potential cross-over; assay type: biochemical
[3] = Metabolic stability in liver microsomes; assay type: in vitro ADME; conditions: human
Outline: (§2)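 Test compound from 1 mM DMSO solution preincubated 5 min with dog, human, monkey, rat or minipig liver microsomes. NADPH (10 mM) then added. Reactions stopped at 0, 5, 15 and 30 min with 0.05% formic acid in acetonitrile containing loperamide internal standard. Supernatants analysed by LC-MS/MS; n = 1 per microsome species.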

[4] = Metabolic stability in liver microsomes; assay type: in vitro ADME; conditions: mouse
Jak2/TYK2 = experiment: Inhibition of IL-12-induced STAT phosphorylation in PBMCs; assay type: cell-based, human
Outline: as §1

Jak1/3 = experiment: IC50 of ATI-1777 for inhibiting Jak1/3 used as plasma reference level; conditions: reference level for plasma concentrations; assay not described
minipig = experiment: 28-day minipig repeat exposure study: toxicology; assay type: in vivo; conditions: topical solution daily for 28 days, 0, 40, 80 and 160 mg/day
Outline: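 GLP repeat-dose dermal study in minipigs. Topical solution given daily for 28 days at 0, 40, 80 and 160 mg/day. Left on skin 20–22 h each day, then the site was wiped clean with a moist towel. Dermal tolerability and toxicokinetics assessed.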

[5] = Metabolic stability in liver microsomes; assay type: in vitro ADME; conditions: minipig
Outline: as §2

[6] = TEAE, full analysis set, n = 23
[7] = Homo sapiens, PBMC, read-out: IC50 Mean ± SD
[8] = day 28, 2% topical solution twice daily, n = 23

Sequence of FLT4 (VEGFR3) (P35916 25-1363): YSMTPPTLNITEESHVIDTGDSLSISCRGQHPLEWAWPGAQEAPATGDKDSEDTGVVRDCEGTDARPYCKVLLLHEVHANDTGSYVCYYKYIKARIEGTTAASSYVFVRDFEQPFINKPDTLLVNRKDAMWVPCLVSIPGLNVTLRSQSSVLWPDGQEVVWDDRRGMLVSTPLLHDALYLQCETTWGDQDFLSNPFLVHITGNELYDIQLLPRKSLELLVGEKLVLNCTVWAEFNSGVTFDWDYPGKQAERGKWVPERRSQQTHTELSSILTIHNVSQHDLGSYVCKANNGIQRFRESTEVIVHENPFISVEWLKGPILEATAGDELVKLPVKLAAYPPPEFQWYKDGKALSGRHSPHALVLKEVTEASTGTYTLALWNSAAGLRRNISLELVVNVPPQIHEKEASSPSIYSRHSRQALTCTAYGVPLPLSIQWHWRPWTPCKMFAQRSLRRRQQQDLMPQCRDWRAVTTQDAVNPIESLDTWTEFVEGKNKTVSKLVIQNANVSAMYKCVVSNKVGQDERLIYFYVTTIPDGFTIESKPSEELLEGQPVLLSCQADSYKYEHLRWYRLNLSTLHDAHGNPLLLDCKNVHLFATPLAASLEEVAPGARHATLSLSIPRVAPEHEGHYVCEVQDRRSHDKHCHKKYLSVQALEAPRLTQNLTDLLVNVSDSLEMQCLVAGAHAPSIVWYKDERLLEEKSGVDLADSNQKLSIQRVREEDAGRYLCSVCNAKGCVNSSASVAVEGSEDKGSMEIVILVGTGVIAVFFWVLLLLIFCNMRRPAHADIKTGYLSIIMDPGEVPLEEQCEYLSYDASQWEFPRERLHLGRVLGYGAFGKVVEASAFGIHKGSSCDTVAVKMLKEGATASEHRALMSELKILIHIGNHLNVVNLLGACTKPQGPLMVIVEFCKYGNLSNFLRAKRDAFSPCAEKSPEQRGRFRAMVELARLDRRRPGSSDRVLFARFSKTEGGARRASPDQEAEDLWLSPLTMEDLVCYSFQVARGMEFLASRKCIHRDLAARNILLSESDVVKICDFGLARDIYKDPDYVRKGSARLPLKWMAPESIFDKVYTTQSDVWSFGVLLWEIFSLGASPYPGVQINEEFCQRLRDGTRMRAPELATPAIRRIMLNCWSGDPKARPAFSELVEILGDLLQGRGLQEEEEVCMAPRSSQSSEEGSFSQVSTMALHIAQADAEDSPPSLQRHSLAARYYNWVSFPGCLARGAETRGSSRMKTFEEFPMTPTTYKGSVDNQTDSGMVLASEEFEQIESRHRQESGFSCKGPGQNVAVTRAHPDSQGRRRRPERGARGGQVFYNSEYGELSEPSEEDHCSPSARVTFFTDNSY
Sequence of RSK2 (P51812 whole entry): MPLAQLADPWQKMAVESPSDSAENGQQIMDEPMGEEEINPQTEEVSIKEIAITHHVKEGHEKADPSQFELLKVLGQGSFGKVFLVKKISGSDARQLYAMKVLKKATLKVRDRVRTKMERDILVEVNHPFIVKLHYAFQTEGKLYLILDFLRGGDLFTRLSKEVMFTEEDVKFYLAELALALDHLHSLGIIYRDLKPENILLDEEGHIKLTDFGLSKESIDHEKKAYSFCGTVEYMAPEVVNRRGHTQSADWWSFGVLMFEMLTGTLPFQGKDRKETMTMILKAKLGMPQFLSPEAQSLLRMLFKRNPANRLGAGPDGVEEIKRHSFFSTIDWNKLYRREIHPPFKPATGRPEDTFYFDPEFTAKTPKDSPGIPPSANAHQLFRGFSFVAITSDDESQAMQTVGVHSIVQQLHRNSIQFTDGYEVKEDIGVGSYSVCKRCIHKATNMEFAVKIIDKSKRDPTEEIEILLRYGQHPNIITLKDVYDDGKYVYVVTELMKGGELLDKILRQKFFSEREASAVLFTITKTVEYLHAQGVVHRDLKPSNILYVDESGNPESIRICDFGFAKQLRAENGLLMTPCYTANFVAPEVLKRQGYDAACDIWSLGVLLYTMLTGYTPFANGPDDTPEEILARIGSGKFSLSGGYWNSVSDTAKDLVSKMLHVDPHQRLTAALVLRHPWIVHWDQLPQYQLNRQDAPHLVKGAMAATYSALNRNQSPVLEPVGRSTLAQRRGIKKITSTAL
Sequence of TXK (P42681 whole entry): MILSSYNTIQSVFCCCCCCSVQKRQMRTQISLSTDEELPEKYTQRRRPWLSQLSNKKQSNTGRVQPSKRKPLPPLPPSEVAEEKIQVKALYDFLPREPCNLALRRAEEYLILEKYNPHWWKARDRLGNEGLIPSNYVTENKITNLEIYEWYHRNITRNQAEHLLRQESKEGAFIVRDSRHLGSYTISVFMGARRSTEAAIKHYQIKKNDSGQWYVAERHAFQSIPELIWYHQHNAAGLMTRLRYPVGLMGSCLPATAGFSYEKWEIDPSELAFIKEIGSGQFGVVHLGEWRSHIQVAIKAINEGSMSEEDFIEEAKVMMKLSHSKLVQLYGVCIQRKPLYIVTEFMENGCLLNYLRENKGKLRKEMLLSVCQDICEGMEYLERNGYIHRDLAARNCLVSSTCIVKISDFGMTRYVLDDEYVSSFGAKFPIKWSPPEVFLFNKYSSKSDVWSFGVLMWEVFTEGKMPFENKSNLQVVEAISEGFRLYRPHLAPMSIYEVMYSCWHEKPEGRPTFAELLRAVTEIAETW

SMILES: CCOC(=O)c1cnc2[nH]ccc2c1N[C@@H]1CCCN(C(=O)CC#N)C1 [ATI-1777, ethyl (R)-4-((1-(2-cyanoacetyl)piperidin-3-yl)amino)-1H-pyrrolo[2,3-b]pyridine-5-carboxylate]
- deaths, serious adverse events, TEAEs of special interest ([1]; 2% topical solution twice daily, 4 weeks): No deaths or serious adverse events were reported; also recorded: No deaths or treatment-emergent AEs (TEAEs) of special interest; also recorded: No deaths or serious AEs were reported
- AEs reported, proportion of participants ([1]; 2% topical solution twice daily, 4 weeks, n = 23): 39.1%
- Acrochordon, Number of Events ([1]; TEAE, PT, n = 23): 1
- Acrochordon, Number of Subjects ([1]; TEAE, PT, n = 23): 1 (4.3) n (%)
- Amylase increased, Number of Events ([1]; TEAE, PT, n = 23): 1
- Amylase increased, Number of Subjects ([1]; TEAE, PT, n = 23): 1 (4.3) n (%)
- Application site irritation, Number of Events ([1]; TEAE, PT, n = 23): 0
- Application site irritation, Number of Subjects ([1]; TEAE, PT, n = 23): 0 n (%)
- Application site pruritus, Number of Events ([1]; TEAE, PT, n = 23): 1
- Application site pruritus, Number of Subjects ([1]; TEAE, PT, n = 23): 1 (4.3) n (%)
- Atrial fibrillation, Number of Events ([1]; TEAE, PT, n = 23): 1
- Atrial fibrillation, Number of Subjects ([1]; TEAE, PT, n = 23): 1 (4.3) n (%)
- Blood CPK increased, Number of Events ([1]; TEAE, PT, n = 23): 2
- Blood CPK increased, Number of Subjects ([1]; TEAE, PT, n = 23): 2 n (%) and 2 (8.7) n (%)
- COVID-19, Number of Events ([1]; TEAE, PT, n = 23): 0
- COVID-19, Number of Subjects ([1]; TEAE, PT, n = 23): 0 n (%)
- Candida infection, Number of Events ([1]; TEAE, PT, n = 23): 1
- Candida infection, Number of Subjects ([1]; TEAE, PT, n = 23): 1 (4.3) n (%)
- Dizziness, Number of Events ([1]; TEAE, PT, n = 23): 1
- Dizziness, Number of Subjects ([1]; TEAE, PT, n = 23): 1 (4.3) n (%)
- Folliculitis, Number of Events ([1]; TEAE, PT, n = 23): 1
- Folliculitis, Number of Subjects ([1]; TEAE, PT, n = 23): 1 (4.3) n (%)
- Food poisoning, Number of Events ([1]; TEAE, PT, n = 23): 1
- Food poisoning, Number of Subjects ([1]; TEAE, PT, n = 23): 1 (4.3) n (%)
- Headache, Number of Events ([1]; TEAE, PT, n = 23): 2
- Headache, Number of Subjects ([1]; TEAE, PT, n = 23): 2 n (%) and 2 (8.7) n (%)
- Lipase increased, Number of Events ([1]; TEAE, PT, n = 23): 1
- Lipase increased, Number of Subjects ([1]; TEAE, PT, n = 23): 1 (4.3)1 n (%)
- Oropharyngeal pain, Number of Events ([1]; TEAE, PT, n = 23): 0
- Oropharyngeal pain, Number of Subjects ([1]; TEAE, PT, n = 23): 0 n (%)
- Pharyngitis streptococcal, Number of Events ([1]; TEAE, PT, n = 23): 0
- Pharyngitis streptococcal, Number of Subjects ([1]; TEAE, PT, n = 23): 0 n (%)
- Rash, Number of Events ([1]; TEAE, PT, n = 23): 0
- Rash, Number of Subjects ([1]; TEAE, PT, n = 23): 0 n (%)
- SARS-CoV-2 test positive, Number of Events ([1]; TEAE, PT, n = 23): 0
- SARS-CoV-2 test positive, Number of Subjects ([1]; TEAE, PT, n = 23): 0 n (%)
- Sinus congestion, Number of Events ([1]; TEAE, PT, n = 23): 0
- Sinus congestion, Number of Subjects ([1]; TEAE, PT, n = 23): 0 n (%)
- Skin fragility, Number of Events ([1]; TEAE, PT, n = 23): 0
- Skin fragility, Number of Subjects ([1]; TEAE, PT, n = 23): 0 n (%)
- Somnolence, Number of Events ([1]; TEAE, PT, n = 23): 0
- Somnolence, Number of Subjects ([1]; TEAE, PT, n = 23): 0 n (%)
- Tinea infection, Number of Events ([1]; TEAE, PT, n = 23): 1
- Tinea infection, Number of Subjects ([1]; TEAE, PT, n = 23): 1 (4.3) n (%)
- Transaminases increased, Number of Events ([1]; TEAE, PT, n = 23): 1
- Transaminases increased, Number of Subjects ([1]; TEAE, PT, n = 23): 1 (4.3) n (%)
- Urinary tract infection, Number of Events ([1]; TEAE, PT, n = 23): 1
- Urinary tract infection, Number of Subjects ([1]; TEAE, PT, n = 23): 1 n (%) and 1 (4.3) n (%)
- Cardiac disorders, Number of Events ([1]; TEAE, SOC, n = 23): 1
- Cardiac disorders, Number of Subjects ([1]; TEAE, SOC, n = 23): 1 (4.3) n (%)
- Gastrointestinal disorders, Number of Events ([1]; TEAE, SOC, n = 23): 1
- Gastrointestinal disorders, Number of Subjects ([1]; TEAE, SOC, n = 23): 1 (4.3) n (%)
- General disorders and administration site conditions, Number of Events ([1]; TEAE, SOC, n = 23): 1
- General disorders and administration site conditions, Number of Subjects ([1]; TEAE, SOC, n = 23): 1 (4.3) n (%)
- Infections and infestations, Number of Events ([1]; TEAE, SOC, n = 23): 4
- Infections and infestations, Number of Subjects ([1]; TEAE, SOC, n = 23): 3 (13.0) n (%)
- Investigations, Number of Events ([1]; TEAE, SOC, n = 23): 5
- Investigations, Number of Subjects ([1]; TEAE, SOC, n = 23): 3 (13.0) n (%)
- Neoplasms benign, malignant, and unspecified (including cysts and polyps), Number of Events ([1]; TEAE, SOC, n = 23): 1
- Neoplasms benign, malignant, and unspecified (including cysts and polyps), Number of Subjects ([1]; TEAE, SOC, n = 23): 1 (4.3) n (%)
- Nervous system disorders, Number of Events ([1]; TEAE, SOC, n = 23): 3
- Nervous system disorders, Number of Subjects ([1]; TEAE, SOC, n = 23): 3 (13.0) n (%)
- Respiratory, thoracic, and mediastinal disorders, Number of Events ([1]; TEAE, SOC, n = 23): 0
- Respiratory, thoracic, and mediastinal disorders, Number of Subjects ([1]; TEAE, SOC, n = 23): 0 n (%)
- Skin and subcutaneous tissue disorders, Number of Events ([1]; TEAE, SOC, n = 23): 0
- Skin and subcutaneous tissue disorders, Number of Subjects ([1]; TEAE, SOC, n = 23): 0 n (%)
- Any AE, Number of Events [1, 6]: 16
- Any AE, Number of Subjects [1, 6]: 9 (39.1) n (%)
- participants who discontinued study participation owing to TEAEs ([1]; n = 23): No participants
- TEAE related to study treatment ([1]; one related TEAE in the group): mild application site pruritus
- IC50 (FLT4 (VEGFR3)): 113 nM
- Fold Selectivity (FLT4 (VEGFR3); FLT4 (VEGFR3) vs Jak1 (= 1)): 75 fold
- Fold Jak1/3 (Jak2/2; GM-CSF, Jak2/2 vs Jak1/3): 41.8 fold
- IC50 (Jak2/2; [7]): 794 ± 121 nM
- least squared means change from baseline of PP-NRS score ([2]; SE = 0.548, P = .060 vs vehicle): −2.92
- BSA affected by AD, change from baseline ([2]; day 8): −1.55%
- BSA affected by AD, change from baseline ([2]; day 15): −3.33%
- participants achieving a 50% reduction in mEASI [2, 8]: 91.3%
- participants achieving a 75% reduction in mEASI [2, 8]: 65.2%
- BSA affected by AD, change from baseline ([2]; day 28, P < .001 vs vehicle): −5.59%
- percentage reduction from baseline in mEASI score ([2]; day 28, mixed model for repeated measures without imputation, SE = 5.943): 78.46%
- participants achieving an IGA score of 0 or 1 with ≥2 point improvement ([2]; end of treatment period (day 28), P = .131 vs vehicle, n = 23): 39.1%
- IC50 (RSK2): 1050 nM
- Fold Selectivity (RSK2; RSK2 vs Jak1 (= 1)): 700 fold
- IC50 (TXK): 351 nM
- Fold Selectivity (TXK; TXK vs Jak1 (= 1)): 234 fold
- CLint scaled [3]: 200 mL/min/kg
- microsomal CLint [3]: 74 µL/min/mg
- half-life ([3]; T1/2, Study 1, n = 1): 8.71 min
- half-life ([3]; T1/2, Study 2, n = 1): 19 min
- CLint scaled [4]: 3280 mL/min/kg
- half-life [4]: 1.66 min
- IC50 (Jak2/TYK2; [7]): 898 ± 178 nM
- Fold Jak1/3 (Jak2/TYK2; IL-12, Jak2/TYK2 vs Jak1/3): 47.3 fold
- IC50 of ATI-1777 for inhibiting Jak1/3 (Jak1/3): 0.045 µg/mL
- ATI-1777–related effects / adverse effects (minipig): No ATI-1777–related effects were noted at any dose; also recorded: did not present any adverse effects
- CLint scaled [5]: 365 mL/min/kg
- microsomal CLint [5]: 295 µL/min/mg
- half-life ([5]; T1/2, Study 1, n = 1): 2.85 min
- half-life ([5]; T1/2, Study 2, n = 1): 5 min
